Screening data (PubChem BioAssay)
Sampled rows, rich in hits. Any-hit rate of the full collection: about 2%.
A1 inh – caspase 3/7 activation in MEF A1-2A-BIM cells, primary screen, A1 inhibitor project, cell-based, luminescence, HTS | hit rate 0.066% among 330,000 | AID 2462, 2010 | caspase activation, % (test concentration not listed) | Caspase-Glo 3/7 luminescence, 3 h; percent of clofoctol response, vehicle zero;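 active = over half of replicate activation scores above 10%, or exactly half above 10 with the replicate mean above 10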
MC4R antagonist – MC4R antagonists of cAMP signaling, primary screen, cell-based, TR-FRET, antagonist arm of biased-ligand search; Melanocortin receptor 4 (Homo sapiens), P32245; MC4R-expressing cells, MTII-stimulated cAMP, LANCE TR-FRET; inhibition, % at 6.5 µM; hit rate 0.48% among 360,000; AID 540295, 2011;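 active = inhibition above its plate's cutoff, the mean of tested wells on that plate plus 3 SD, cut at about 29% in these data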;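 note: 0% = Melanotan II alone and 100% = Melanotan II plus saturating MCL0020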
Target sequence (P32245 whole entry, looked up): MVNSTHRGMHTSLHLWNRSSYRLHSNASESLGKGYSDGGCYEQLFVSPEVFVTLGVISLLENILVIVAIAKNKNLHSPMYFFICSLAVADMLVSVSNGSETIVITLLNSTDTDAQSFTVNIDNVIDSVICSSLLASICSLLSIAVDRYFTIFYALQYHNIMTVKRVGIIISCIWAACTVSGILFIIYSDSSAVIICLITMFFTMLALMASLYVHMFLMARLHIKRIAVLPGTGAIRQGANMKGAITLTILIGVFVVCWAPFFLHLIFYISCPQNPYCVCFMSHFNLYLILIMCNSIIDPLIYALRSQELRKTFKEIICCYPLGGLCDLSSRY
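System: U2OS cells stably expressing human melanocortin 4 receptor (MC4R). Reagent: Melanotan II challenge after compound preincubation. Doses: 6.5 µM. Times: 30-min compound, 1-h challenge, 1-h detection, room temperature. Measured by: TR-FRET with Eu-cAMP and labeled anti-cAMP, 671 nm. Replicates: singlicate.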
XBP1 UPR activ – activators of adaptive XBP1 UPR arm, primary screen, cell-based, CHO-XBP1 luciferase reporter, luminescence, uHTS; IRE1-XBP1 UPR activation; percent of tunicamycin response, DMSO as zero; activation, % at 20 µM; hit rate 0.33% among 330,000; AID 463104, 2010;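 active = versus positive control, 20 µM dose yields 30% or more activation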;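 note: 100% = tunicamycin at 10 µg/mL and 0% = DMSO only wells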
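Assay system: CHO-XBP1 luciferase reporter cells; Schedule: 6 h treatment, 37 °C; Detection: glow luminescence from Steady-Glo reagent; Benchmarks: high control tunicamycin 10 µg/mL final, low control DMSO vehicle only.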
UPR CHOP act – activators of apoptotic CHOP UPR arm, primary screen, cell-based, CHO-CHOP luciferase reporter, luminescence, uHTS; hit rate 0.34% among 330,000; AID 449763, 2010; UPR activation; percent of tunicamycin response over DMSO baseline; activation, % at 10 µM;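 active = at 10 µM dose, activation of 40% or more, normalized to positive control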;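 note: 100% = tunicamycin at 10 µg/mL and 0% = DMSO alone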
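measured by = luciferase luminescence | assay system = CHO-CHOP cells, stable luciferase reporter of PERK-eIF2a-CHOP signalling | amount = 500 reporter cells seeded per well | timing = 6 h compound exposure at 37 °C after overnight seeding | controls = positive tunicamycin 10 µg/mL, negative DMSO alone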
MC4R ag barr – MC4R agonists recruiting beta-arrestin, primary screen, cell-based, luminescence, agonist arm of biased-ligand search; Melanocortin receptor 4 (Homo sapiens), P32245; U2OS MC4R beta-arrestin complementation; percent of melanotan II response, DMSO zero; activation, % at 8.9 µM; hit rate 0.98% among 360,000; AID 540308, 2011;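 active = activation above a per-plate cutoff, the mean activation of sample wells on that plate plus 3 SD, cut at about 8% in these data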
MC4R barr ag – MC4R beta-arrestin agonists, retest, confirmation, cell-based, luminescence, U2OS. hit rate 31% among 2,400. shares compounds with MC4R ag barr. activation, % at 8.9 µM. AID 602192, 2012. U2OS MC4R beta-arrestin recruitment; scaled DMSO 0%, Melanotan II 100%;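 active = mean activation across replicates above the hit cutoff set in the earlier primary screen, cut at about 8% in these data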
MOR DOR agonist – agonists of MOR-DOR heterodimerization, counter-screen for MC4R biased agonist project, cell-based, luminescence; shares compounds with MC4R ag barr; U2OS PathHunter beta-arrestin, beta-gal luminescence; percent of deltorphin B response, DMSO zero; activation, % at 9.2 µM; hit rate 5.8% among 2,400; AID 602194, 2012;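 active = mean activation across replicates exceeds the hit threshold derived in the earlier primary screen, cut at about 18% in these data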;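 note: 100% = deltorphin B at 0.9 µM final and 0% = DMSO alone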
The depositor's hits bear a star; ? = inconclusive; · = not tested or not shown.

SMILES	A1 inh	MC4R antagonist	XBP1 UPR activ	UPR CHOP act	MC4R ag barr	MC4R barr ag	MOR DOR agonist
CCCCOc1ccc(C(C)NC(=O)CCS(=O)(=O)Cc2ccccc2Cl)cc1 (centres undefined)	0	6	0	0	11*	3	4
COc1ccccc1CN1CC(C(=O)NCCCCc2ccccn2)CCC1=O (centres undefined)	·	14	·	·	-1	·	·
Cc1[nH]c2ccccc2c1C(=O)C(=O)NCc1nnnn1-c1ccc(F)c(F)c1	·	-13	·	·	0	·	·
CC(=NO)C1(C)CC=CCC1CO (centres undefined)	·	-3	·	·	1	·	·
CCC(=O)NC(=S)Nc1ccc(-c2nc3ccc(C)cc3s2)cc1	-1	17	4	2	-1	·	·
O=C(/C=C/c1ccc2c(c1)OCCO2)N1CCN(c2ccc(F)cc2)CC1	0	2	1	1	-1	·	·
O=C(CC1CC1)Nc1ccc2c(c1)[C@H]1C[C@H](CC(=O)N3CCc4ccccc4C3)O[C@@H](CO)[C@H]1O2	·	7	·	·	1	·	·
Cc1cccc(OCC(=O)NNC(=O)Nc2cccc(Cl)c2)c1C	0	-1	0	-1	10*	4	5
O=C(NC(=S)Nc1ccccc1Br)c1ccc2c(c1)OCO2	-1	2	6	6	11*	-2	2
O=C1CSC(=Nc2ccc(O)cc2)N1c1ccc(O)cc1	0	0	4	1	-1	·	·
CCN(CC)C(=O)C1=C(C)N(Cc2ccc(F)cc2)C(=O)C(CC(=O)NCCCN(C)C)C1 (centres undefined)	·	5	·	·	-3	·	·
O=C(OCC(=O)N1CCN(C(=O)c2ccco2)CC1)c1cc(-c2ccc(Cl)c(Cl)c2Cl)nc2ccccc12	1	-2	0	1	11*	5	3
COc1ccc([C@H]2N[C@]3(CCCN(Cc4ccc(C)cc4)C3=O)[C@H]3C(=O)N(Cc4ccccc4)C(=O)[C@@H]23)cc1	·	7	·	·	1	·	·
O=C(NC(=S)Nc1ccc2oc(=O)ccc2c1)c1cccc(Cl)c1	1	-4	-1	2	20*	4	5
Cc1ccc(CN2CC(C(=O)Nc3nnc(SCc4c(Cl)cccc4Cl)s3)CC2=O)cc1 (centres undefined)	0	2	0	2	29*	8	4
S=c1[nH]nc(-c2ccccc2)n1/N=C/c1ccc(-c2ccccc2Cl)o1	-1	9	3	1	12*	-3	2
O=C(CSc1nnc(COc2ccc(Cl)cc2)n1Cc1ccco1)c1ccccc1F	1	3	-2	0	22*	4	3
C[C@H]1CN([C@@H](C)CO)C(=O)CCCn2cc(nn2)CO[C@@H]1CN(C)S(=O)(=O)c1ccc(Oc2ccccc2)cc1	·	1	·	·	0	·	·
C=C(C)COc1ccc(-c2n[nH]c(C)c2Oc2ccccc2OC)c(O)c1	1	5	2	-1	12*	5	8
O=C(NCCC1=CCCCC1)c1cc(S(=O)(=O)N2CCOCC2)c(Cl)cc1Cl	1	5	4	-1	10*	0	5
OCCN1CCN(c2nc(-c3ccccc3)nc3c2oc2ccccc23)CC1	?	2	-1	0	23*	15*	11
COc1ccc(-c2cc(NC(C)=O)c3ncc(-c4cccc(C(C)=O)c4)n3c2)cc1OC	·	13	·	·	26*	27*	2
Cc1c(-c2ccccc2)nc(N)c(C#N)c1-c1ccco1	0	-2	3	-2	12*	2	4
N#Cc1cnc2nc1NCCCCCCC2	·	-1	·	·	-1	·	·
C[C@@H]1CN([C@@H](C)CO)C(=O)c2cc(Br)cnc2O[C@H]1CN(C)C(=O)Cc1cccnc1	·	9	·	·	-1	·	·
SMILES	A1 inh	MC4R antagonist	XBP1 UPR activ	UPR CHOP act	MC4R ag barr	MC4R barr ag	MOR DOR agonist
O=S(=O)(NCCS(=O)(=O)N1CCN(c2ccc(F)cc2)CC1)c1ccc(F)cc1	·	-5	·	·	0	·	·
CCc1nc2ccc(C(=O)NCCCn3ccnc3)cn2c1N(C)CCCc1ccccc1	·	7	·	·	-1	·	·
CCc1ccc(NC(=O)C(=O)NCCOc2ccccc2Cl)cc1	0	-4	0	-2	21*	6	3
CCOC(=O)Cn1cc(/C=C/[N+](=O)[O-])c2ccccc21	0	-7	-3	1	-1	·	·
O=C(C[C@H]1C(=O)N(c2ccccc2)C[C@@H]1Cc1ccccc1)Nc1ccc(Br)cc1	·	10	·	·	14*	1	4
Fc1ccc(Cn2c(-c3cscn3)nc3ccccc32)c(Cl)c1	1	4	0	-1	9.7*	3	8
O=C(COC(=O)c1ccc(F)cc1F)Nc1ccc2c(c1)OCO2	·	-1	·	·	1	·	·
COc1cccc(C(=O)Nc2ccc(C)cc2)c1	-8	6	2	3	-2	·	·
Cc1ccc(C(=O)NCc2ccco2)cc1[N+](=O)[O-]	-1	6	-1	0	-1	·	·
O=[N+]([O-])c1ccc(N/N=C/c2ccccc2)c(F)c1	-1	22	1	5	12*	1	7
Cc1cc(C(=O)Nc2sc3c(c2C#N)CCC(C(C)(C)C)C3)no1 (centres undefined)	1	-5	1	0	9.9*	-2	3
CCOc1cc(S(=O)(=O)Nc2cc(C)cc(C)c2)ccc1Cl	0	-2	-1	-1	9.6*	6	8
O=C(O)c1nn(CCOc2ccc(Cl)cc2Cl)c(=O)c2ccccc12	0	0	-2	2	18*	0	6
CCOC(=O)c1c(NC(=O)Cn2nc(C(F)(F)F)cc2C)sc(C)c1C	1	1	-2	-1	15*	6	14
O=C1c2cccc([N+](=O)[O-])c2C(=O)N1c1c[nH]c(=O)[nH]c1=O	?	19	-3	-1	1	·	·
Cc1nc(CN(C)c2ncnc3ccc(-c4ccc5c(c4)OCO5)cc23)cs1	·	-1	·	·	2	·	·
Cc1c(C(=O)N(C)Cc2ccc(F)cc2)sc(=O)n1Cc1ccc(Cl)c(Cl)c1	·	0	·	·	0	·	·
